# Screening results as filed in PubChem.
# Compounds with a hit are over-represented: about 4% of the library has one in this group of screens.
# HIV Rev-RRE inh: HIV Rev-RRE protein-RNA interaction inhibition; P05866; Rev peptide-RRE RNA binding, FRET; inhibition, % at 8 µM; hit rate 0.79% among 97,000; AID 704;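 active = inhibition above the screen-wide mean plus 3 SD, cut at about 35% in these data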
# Target sequence (P05866 whole entry, looked up): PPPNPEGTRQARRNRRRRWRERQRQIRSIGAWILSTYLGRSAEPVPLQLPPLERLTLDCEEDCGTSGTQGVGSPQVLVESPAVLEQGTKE
#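 Material: labelled RRE RNA duplex and labelled Rev peptide / Buffer or medium: HEPES pH 7.5 salt buffer with EDTA / Compound dosing: single point, 8 µM final nominal compound concentration / Benchmarks: DMSO low control, neomycin B high control / Timing: 5 min preincubation and 15 min binding, 25 °C / Technique: FRET fluorescence readout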
# ERb SRC1 inh: blocks coactivator binding to human estrogen receptor beta; AID 633; TR-FRET ER-beta LBD / SRC1-Cy5 peptide binding; receptor agonist-loaded with 1 µM estradiol; hit rate 1.3% among 86,000; inhibition, % at 25.6 µM; Q92731;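 active = compounds whose percent inhibition of the receptor-coactivator binding signal exceeds about 50% in the single-dose screen, limit read from the data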
# Smad3 inh: Smad3 (human) transcription factor binding inhibition; P84022; TR-FRET Smad3/Dy647-FoxH1 peptide binding, europium anti-His; inhibition, % at 25 µM; hit rate 0.29% among 88,000; AID 630;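 active = compounds that reduce the energy-transfer binding signal between the protein and its labelled peptide by more than half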
# Target sequence (P84022 whole entry, looked up): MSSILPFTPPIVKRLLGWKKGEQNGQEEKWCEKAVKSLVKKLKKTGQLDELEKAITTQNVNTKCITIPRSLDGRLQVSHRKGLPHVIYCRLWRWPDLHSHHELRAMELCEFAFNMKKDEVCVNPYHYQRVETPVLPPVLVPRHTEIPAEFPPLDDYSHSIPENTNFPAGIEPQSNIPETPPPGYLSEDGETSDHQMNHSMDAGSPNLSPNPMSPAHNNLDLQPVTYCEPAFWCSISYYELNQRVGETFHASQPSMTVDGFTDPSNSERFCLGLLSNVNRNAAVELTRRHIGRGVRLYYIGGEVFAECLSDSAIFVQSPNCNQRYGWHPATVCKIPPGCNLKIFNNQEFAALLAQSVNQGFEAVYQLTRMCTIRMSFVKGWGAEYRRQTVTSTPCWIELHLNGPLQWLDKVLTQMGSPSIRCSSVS
# ERa coact inh: blocks coactivator binding to human estrogen receptor alpha; P03372; TR-FRET ER-alpha LBD / SRC-1 peptide, estradiol-bound; inhibition, % at 25.6 µM; hit rate 1.7% among 86,000; AID 629; in the data active = inhibition above about 50%
# FAK inh: blocks human focal adhesion kinase activity; Q05397; biochemical FAK kinase activity assay; inhibition, %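 (tested at 7 µM)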; hit rate 0.84% among 97,000; AID 727; in the data active = inhibition above about 19%
# ERa coact pot: enhances coactivator binding to human estrogen receptor alpha; P03372; TR-FRET ERalpha-LBD/SRC-Cy5 coactivator binding, 2 h; 100 = basal binding, no effect; coactivator binding (% of control), % at 25.6 µM; hit rate 1.3% among 86,000; AID 639; in the data active = activity above about 200%;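 note: binding measured in presence of low estradiol as agonist stimulus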
# Hits are given with their value; - = inactive; . = not tested or not shown; [ ] = another dose, or the depositor's remark.
SMILES,HIV Rev-RRE inh,ERb SRC1 inh,Smad3 inh,ERa coact inh,FAK inh,ERa coact pot
CCOC(=O)c1cc(C#N)c(N)nc1C,-,-,-,-,-,-
CCN1CCc2nc(NC(=O)Cc3ccc4c(c3)OCCO4)sc2C1,-,-,-,53.5,-,-
C/C(Nc1ccc(Cl)cc1)=C(/C#N)C(N)=O,-,-,-,-,-,-
OCCN1CCN(C(c2cccs2)c2ccc3cccnc3c2O)CC1 (stereo not given),-,64[fluorescence artefact?],-,69[fluorescence artefact?],-,-
O=C(O)c1sccc1SCc1ccc(Cl)cc1Cl,-,.,.,.,-,.
c1ccc(-c2noc(-c3ccc4ccccc4c3)n2)nc1,.,-,-,-,.,-
Cc1ccc2nc(N/N=C\c3ccc([N+](=O)[O-])o3)nc(-c3ccccc3)c2c1,58,-,-,-,-,-
O=C(O)CCNc1ccccc1C(=O)O,.,.,-,.,.,.
Nc1nc(SCCC2CCCCC2)c2[nH]cnc2n1,.,.,-,.,.,.
COc1c(F)c(F)c(C(=O)Nc2ccc(N3CCN(Cc4ccccc4)CC3)cc2)c(F)c1F,-,-,-,-,-,-
COc1ccc(-c2cc(C(=O)Nc3cc(C)nn3-c3ccccc3)no2)cc1,-,-,-,-,-,-
CCOc1c(Br)ccc2c1sc1nc[nH]c(=O)c12,-,-,-,-,-,-
Cc1ccc2c(c1)c(=O)c1c3n2CCN(C(=O)CCl)C3CC1 (stereo not given),-,72.3,-,82.7[fluorescence artefact?],-,-
O=C(Nc1nnc(C2CCCO2)s1)c1ccc(Br)cc1 (stereo not given),-,53.7,-,-,-,-
Cc1cc2cc(CNC(=O)c3ccc(S(=O)(=O)N4CCCC4)cc3)ccc2n1C,-,-,-,-,-,293.0[fluorescence artefact?]
N#CC1(C#N)C2=C(CCCC2)NC(c2ccccc2)C1(C#N)C#N (stereo not given),46.8,-,-,-,-,-
CC(C)CC(OC(=O)c1cccs1)C(=O)NCc1ccco1 (stereo not given),-,58.4,-,-,-,-
Cc1cccc(-n2nnnc2SCC(=O)c2cc(C)n(Cc3ccco3)c2C)c1,-,-,-,88.7[fluorescence artefact?],-,-
COC(=O)Cn1c(=O)cnc2ccccc21,.,-,-,-,.,-
O=C1C(Cl)=C(Nc2ccccc2O)C(=O)N1c1ccccc1,-,-,-,53.9[fluorescence artefact?],-,-
Cc1ccc(-c2nc(NC(=O)CSc3nnnn3-c3ccccc3)ns2)cc1,-,-,-,-,-,219.2
COc1ccccc1NC(=O)C1=C(C)NC(SCC(=O)c2ccc(C)cc2)=C(C#N)C1c1ccco1 (stereo not given),-,-,-,-,-,203
CN(C)CCC(=O)[C@]1(O)CC[C@@H]2[C@H]3CC=C4C[C@@H](O)CC[C@]4(C)[C@@H]3CC[C@]21C,.,.,-,.,.,.
Cc1nc2c(c(=O)n1CC1CCCO1)c1nc3ccccc3nc1n2CCC(C)C (stereo not given),.,-,-,76,.,-
O=C(NCc1ccco1)c1cnn2c(C(F)(F)F)cc(-c3ccccc3)nc12,-,-,-,-,-,-
SMILES,HIV Rev-RRE inh,ERb SRC1 inh,Smad3 inh,ERa coact inh,FAK inh,ERa coact pot
COc1cc(NCC[C@@H]2CCCCN2)c2ncccc2c1,.,.,-,.,.,.
Cc1ccc(Nc2nc(N)nc(CSc3nncn3C)n2)cc1,-,-,-,-,-,-
COc1cc(C2N(c3ccccn3)C(=O)C3CCCN32)cc(OC)c1OC (stereo not given),-,-,-,-,-,-
Nc1ncnc2c1ncn2CCCCC(=O)O,.,.,-,.,.,.
CCOC(=O)c1sc(NC(=O)CSc2nc3c(c(-c4ccc(OC)cc4)c2C#N)CCCC3)c(C#N)c1C,-,-,-,-,-,-
O=C1C=CC(=Nc2cccc3c(N=C4C=CC(=O)O4)cccc23)O1,.,.,-,.,.,.
O=[N+]([O-])c1ccc(N/N=C/c2c[nH]c3ccccc23)c(S(=O)(=O)Nc2ccc(Cl)cc2)c1,65[fluorescence artefact?],.,.,.,-,.
Cc1cc(NC(=O)Cn2c(C)nc3ccccc3c2=O)ccc1Br,-,-,-,-,-,265.4
COc1ccc(-c2nc(SCC(=O)Nc3cc(C)on3)n[nH]2)cc1,-,.,.,.,-,.
Cc1noc(C)c1C(=O)N1CCN(C(=O)c2sc3cc(Cl)ccc3c2Cl)CC1,-,68.6[fluorescence artefact?],-,-,-,-
CCOC(=O)CN1CC23C=CC(O2)C(C(=O)Nc2cc(OC)ccc2OC)C3C1=O (stereo not given),.,69,-,72[fluorescence artefact?],.,-
Cc1c(-c2nc(N)nc(C3CC3)c2C)nc(N)nc1C1CC1,.,.,-,.,.,.
CNC(=O)c1c(NC(=O)c2nc3ccccc3s2)sc2c1CCC2,-,53,-,72[fluorescence artefact?],-,-
Cc1oc(C)c2c(=O)ccc3c(c12)OC(N)=C(C#N)C3c1ccccc1 (stereo not given),60,-,-,-,-,-
O=[N+]([O-])c1ccc(/C=N/Nc2nc(-c3ccccc3)c3cc(Br)ccc3n2)o1,-,.,.,.,-,.
COc1cccc(-c2cc(C(=O)Nc3cc(C)nn3-c3ccccc3)no2)c1,-,-,-,-,-,455
CC(C)OC(=O)CSc1nnc(-c2ccncc2)n1N,-,-,-,-,-,-
COCCCNC(=O)Cn1nnc(-c2ccc(NC(=O)c3ccc(F)cc3)cc2)n1,.,-,-,-,.,258[fluorescence artefact?]
COCCn1nnnc1C(c1ccc(OC)c(OC)c1)N1CCN(c2nc3ccccc3s2)CC1 (stereo not given),-,-,-,-,-,-
CCOC(=O)Cc1csc(NC(=O)c2sc3nc4ccc(CC)cc4cc3c2N)n1,85[fluorescence artefact?],.,.,.,-,.
Fc1ccc(NCc2cccnc2)cc1F,41,-,-,62,-,-
CCCCSc1nc(SCC(=O)NCc2ccco2)c2c3c(sc2n1)COC(C)(CC)C3 (stereo not given),-,.,.,.,-,.
NC(=O)C1CCN(c2nc(-c3ccccc3)nc3c2oc2ccccc23)CC1,-,-,-,-,-,343.6[fluorescence artefact?]
COC(=O)c1ccc2c(=O)n(CC3CCCO3)c(SCC(=O)Nc3ccccc3Cl)nc2c1 (stereo not given),-,-,-,56.6,-,-
Cn1c(=O)c2ncn(CC(=O)Nc3ccc4c5c(cccc35)CC4)c2n(C)c1=O,46,-,-,-,-,-
SMILES,HIV Rev-RRE inh,ERb SRC1 inh,Smad3 inh,ERa coact inh,FAK inh,ERa coact pot
CCN(CC)C(=O)C1CCCN(C(=O)Nc2ccc(NC(=O)N3CCCC(C(=O)N(CC)CC)C3)cc2)C1 (stereo not given),-,-,-,-,-,-
CCN1CCc2nc(NC(=O)c3ccc4c(c3)OCCO4)sc2C1,36.4,-,-,51.4[fluorescence artefact?],-,-
COc1ccccc1NC(=O)c1ccc(Br)o1,-,-,-,-,-,-
COCC(=O)Nc1nnc(Cc2ccc(OC)cc2)s1,-,55,-,-,-,-
COc1ccccc1NS(=O)(=O)c1cc([N+](=O)[O-])ccc1N/N=C/c1c(C)[nH]c2ccccc12,66[fluorescence artefact?],.,.,.,-,.
CCN1CC=C2C(C#N)=C(N)C(C#N)(C#N)C(CCc3ccccc3)C2C1 (stereo not given),86.1[fluorescence artefact?],-,-,-,-,-
CCN(CC)S(=O)(=O)c1ccc(C(=O)NCc2ccc3c(c2)cc(C)n3C)cc1,-,-,-,-,-,-
CC(C)c1nnc(NC(=O)C2CCCCC2)s1,-,-,-,-,-,-
